Laboratory results from ChEMBL document CHEMBL1126076, “Synthesis and thromboxane A2/prostaglandin H2 receptor antagonistic activity of phenol derivatives” (J Med Chem, 1992).

Columns and labels:
[1] = species: Homo sapiens; assay: Concentration required to reduced U-46619-induced aggregation of human platelet by 50%.; assay type: functional
Method in brief: (§1)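 Healthy male volunteers, medication-free for at least 10 days, gave blood into 3.8% sodium citrate. PRP was adjusted to 400000 platelets/µL with PPP, preincubated at 37 °C for 2 min, then given drug or vehicle for 2 min. Aggregation was triggered with submaximal U-46619 (1–3 µM) and read photometrically (Born).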

[2] = system: Cavia porcellus; assay: The compound was tested in vivo for the inhibition of U-46619-induced bronchoconstriction in guinea pig, 1 hr after oral administration at a dose of 5 mg/Kg.; assay type: functional; conditions: PIG1, po
Method in brief: (§2)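 Guinea pigs received drug suspended in 5% gum arabic orally 1 h before U-46619 challenge. The result is percent inhibition of bronchoconstriction versus control, tested with Dunnett's test.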

[3] = species: Oryctolagus cuniculus; assay: Concentration required to reduced U-46619-induced contraction of the rabbit aorta by 50%.; assay type: functional
[4] = system: Rattus norvegicus; assay: The compound was tested in vivo for the inhibition of U-46619-induced bronchoconstriction in rat, 1 hr after oral administration at a dose of 5 mg/Kg.; assay type: functional
Method in brief: (§3)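 Male Sprague-Dawley rats received drug suspended in 5% gum arabic orally 1 h before U-46619 (30 µg/kg, iv). Bronchoconstriction was recorded by the Konzett-Rössler method and expressed as percent inhibition versus control, tested with Dunnett's test.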

[5] = system: Thromboxane A2 receptor (Cavia porcellus); assay: Inhibition of specific binding of [3H]U-46619 to TXA2/PGH2 receptor in guinea pig platelet membrane
[6] = system: Cavia porcellus; assay: The compound was tested in vivo for the inhibition of U-46619-induced bronchoconstriction in guinea pig, 1 hr after oral administration at a dose of 1.25 mg/Kg.; assay type: functional; conditions: PIG1, po; method in brief: as §2
[7] = system: Rattus norvegicus; assay: The compound was tested in vivo for the inhibition of U-46619-induced bronchoconstriction in rat, 1 hr after oral administration at a dose of 1.25 mg/Kg.; assay type: functional; method in brief: as §3
[8] = species: Oryctolagus cuniculus; assay: Concentration required to reduced U-46619-induced contraction of the rabbit aorta by 50%.(values in parentheses are 95% confidence limits); assay type: functional
[9] = species: Homo sapiens; assay: Concentration required to reduced U-46619-induced aggregation of human platelet by 50%.(values in parentheses are 95% confidence limits); assay type: functional; method in brief: as §1
[10] = system: Cavia porcellus; assay: The compound was tested in vivo for the inhibition of U-46619-induced bronchoconstriction in guinea pig, 1 hr after oral administration at a dose of 0.31 mg/Kg.; assay type: functional; conditions: PIG1, po; method in brief: as §2
[11] = species: Cavia porcellus; assay: Compound was evaluated for inhibition of specific binding of [3H]U-46619 to guinea pig platelet membrane.; assay type: functional
Method in brief: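 Guinea pig blood was drawn by cardiac puncture into 0.315% citrate plus 1 mM aspirin (final). PRP platelets were washed in 25 mM Tris-HCl/5 mM MgCl2 pH 7.4, sonicated, and the 100000 g pellet used at 1 mg/mL protein. Membranes were incubated with 4 nM [3H]U-46619 and drug at 25 °C for 30 min, then filtered and counted. The IC50 is for specific binding, with 2–6 replicates per dose.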

[12] = system: Cavia porcellus; assay: Compound was tested in vivo for the inhibition of U-46619-induced bronchoconstriction in guinea pig, 1 hr after oral administration at a dose of 5 mg/Kg.; assay type: functional; conditions: PIG1, po, read-out: Inhibition; method in brief: as §2
[13] = system: Cavia porcellus; assay: compound was tested in vivo for the inhibition of U-46619-induced bronchoconstriction in guinea pig, 1 hr after oral administration at a dose of 1.25 mg/Kg.; assay type: functional; conditions: PIG1, po; method in brief: as §2
[14] = species: Oryctolagus cuniculus; assay: Concentration required to reduced U-46619-induced contraction of the rabbit aorta by 50%; assay type: functional
[15] = species: Homo sapiens; assay: Concentration required to reduced U-46619-induced aggregation of human platelet by 50%; assay type: functional; method in brief: as §1
[16] = system: Rattus norvegicus; assay: Compound was tested in vivo for the inhibition of U-46619-induced bronchoconstriction in rat, 1 hr after oral administration at a dose of 5 mg/Kg.; assay type: functional; conditions: read-out: Inhibition; method in brief: as §3

Compound `O=C(O)Cc1ccc(CCNS(=O)(=O)c2ccc(Cl)cc2)cc1` [DALTROBAN] has an IC50 [1] of 0.64 µM, an inhibition in vivo at 5 mg/kg [2] of less than 84% and an IC50 [3] of 0.12 µM. The inhibition in vivo at 5 mg/kg [4] was less than 73%, the IC50 [5] was 0.062 µM and the inhibition in vivo at 1.25 mg/kg [6] was 36%.

In the case of `Cc1c(C)c(CO)c(C)c(C(CCCCCC(=O)O)c2ccc(F)cc2)c1O` (stereo unspecified), the inhibition in vivo at 1.25 mg/kg [7] is reported as less than 40%, the IC50 [8] is reported as 0.032 µM and the IC50 [9] is reported as 0.079 µM. It also gave an inhibition in vivo at 0.31 mg/kg [10] of 57%, an inhibition in vivo at 5 mg/kg [4] of less than 65% and an IC50 [5] of 0.032 µM.

For `COCc1c(C)c(C)c(O)c(C(CCCCCC(=O)O)c2ccc(F)cc2)c1C` (stereo unspecified), the IC50 [5] was 0.34 µM.

`Cc1c(C)c2c(c(C(CCCCCC(=O)O)c3ccc(F)cc3)c1O)CCCC2=O` (stereo unspecified) gave an IC50 [5] of 0.076 µM.

For `CC(=O)c1c(C)c(C)c(C(CCCCCC(=O)O)c2ccc(F)cc2)c(O)c1C` (stereo unspecified), the IC50 [5] was 0.25 µM.

In the case of `Cc1c(C)c(C=O)c(C)c(C(CCCCCC(=O)O)c2ccccc2)c1O` (stereo unspecified), the IC50 [1] is reported as 1.4 µM, the inhibition in vivo at 5 mg/kg [2] is reported as 30% and the IC50 [3] is reported as 0.19 µM.

`Cc1c(C)c(C(=O)O)c(C)c(C(CCCCCC(=O)O)c2ccc(F)cc2)c1O` (stereo unspecified) was tested, and the IC50 [5] was 3.2 µM.

Compound `Cc1cc(C)c(C(CCCCCC(=O)O)c2ccc(F)cc2)c(O)c1C` (stereo unspecified) has an IC50 [5] of 0.45 µM.

In the case of `CC(=O)c1c(C)c(C)c(O)c(C(CCCCCC(=O)O)c2ccc(F)cc2)c1C` (stereo unspecified), the inhibition in vivo at 5 mg/kg [2] is reported as 76%, the IC50 [8] is reported as 0.27 µM and the IC50 [9] is reported as 0.069 µM. The IC50 [11] was 0.08 µM, the inhibition in vivo at 5 mg/kg [4] was 42% and the IC50 [5] was 0.08 µM. For the same compound, the inhibition in vivo at 1.25 mg/kg [6] was 22%.

`Cc1c(C)c2c(c(C(CCCCCC(=O)O)c3ccc(F)cc3)c1O)CCC2=O` (stereo unspecified) showed an inhibition in vivo at 5 mg/kg [2] of less than 95%, an inhibition in vivo at 1.25 mg/kg [7] of less than 50% and an IC50 [8] of 0.027 µM. For the same compound, the IC50 [9] was 0.078 µM, the IC50 [11] was 0.013 µM and the inhibition in vivo at 0.31 mg/kg [10] was -3%. The inhibition in vivo at 5 mg/kg [4] was 78%, the IC50 [5] was 0.013 µM and the inhibition in vivo at 1.25 mg/kg [6] was 59%.

`Cc1c(C)c(Cl)c(C)c(C(CCCCCC(=O)O)c2ccc(F)cc2)c1O` (stereo unspecified) showed an IC50 [5] of 0.84 µM.

With `Cc1cc(C)c(O)c(C(CCCCCC(=O)O)c2ccc(F)cc2)c1C` (stereo unspecified) the IC50 [5] was 0.24 µM.

With `Cc1c(C)c(C=O)c(C)c(C(CCCCCC(=O)O)c2ccc(F)cc2)c1O` (stereo unspecified) the IC50 [1] was 0.31 µM, the inhibition in vivo at 5 mg/kg [2] was 84% and the inhibition in vivo at 1.25 mg/kg [7] was less than 54%. The IC50 [3] was 0.01 µM, the IC50 [11] was 0.0044 µM and the inhibition in vivo at 0.31 mg/kg [10] was 33%. For the same compound, the inhibition in vivo at 5 mg/kg [4] was 68% and the inhibition in vivo at 1.25 mg/kg [6] was less than 67%.

`Cc1c(C)c(C(CCCCCC(=O)O)c2ccc(F)cc2)c(O)c(C)c1CO` (stereo unspecified) gave an IC50 [5] of 0.65 µM.

`Cc1c(C)c2c(c(C(CCCCCC(=O)O)c3ccc(F)cc3)c1O)CCC2` (stereo unspecified) was tested, and the IC50 [5] was 0.16 µM.

With `CCCCC(=O)c1c(C)c(C)c(O)c(C(CCCCCC(=O)O)c2ccc(F)cc2)c1C` (stereo unspecified) the IC50 [5] was 0.19 µM.

Compound `Cc1c(C)c(C)c(C(CCCCCC(=O)O)c2ccc(F)cc2)c(O)c1C` (stereo unspecified) has an IC50 [5] of 0.13 µM.

`Cc1c(C)c(Br)c(C)c(C(CCCCCC(=O)O)c2ccc(F)cc2)c1O` (stereo unspecified) gave an IC50 [5] of 0.2 µM.

Compound `Cc1c(C)c(CO)c(C)c(C(CCCCCC(=O)O)c2ccccc2)c1O` (stereo unspecified) has an IC50 [5] of 0.82 µM.

Work on `Cc1c(O)c(C(CCCCCC(=O)O)c2ccc(F)cc2)c(C)c2c1CCC2` (stereo unspecified) yielded an inhibition in vivo at 5 mg/kg [12] of 76%, an inhibition in vivo at 1.25 mg/kg [13] of 37% and an IC50 [14] of 0.23 µM. For the same compound, the IC50 [15] was 0.31 µM, the inhibition in vivo at 5 mg/kg [16] was 48% and the IC50 [5] was 0.049 µM.

Compound `Cc1c(C)c(CCO)c(C)c(C(CCCCCC(=O)O)c2ccc(F)cc2)c1O` (stereo unspecified) has an IC50 [5] of 0.25 µM.

Compound `Cc1c(O)c(C(CCCCCC(=O)O)c2ccc(F)cc2)c(C)c2c1CC(=O)C2` (stereo unspecified) has an inhibition in vivo at 5 mg/kg [2] of less than 42% and an IC50 [5] of 0.079 µM.
